Compound activity deposited in PubChem by Broad Institute.
DENV2 CPE: DENV2-induced cell death inhibition; DENV2-infected cells, cytopathic effect rescue, plate reader; CPE inhibition, % at 9.99 µM; 350,000 compounds, 1.7% hits; AID 651640; in the data active means CPE inhibition above about 20%, passing the limit was not always enough; inconclusive means no clear call, values can overlap the other calls; tested in BHK-21 cells
E-sel inducer: induces E-selectin expression in human endothelial cells | P16581 | HUVEC E-selectin immunofluorescence imaging; normalized: neutral wells 0, TNF-alpha wells 100 | AID 686992 | 260,000 compounds, 0.37% hits | activation, % at 7.58 µM;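 active means mean E-selectin-positive cell signal at least 10% of the positive control, reached in at least 60% of replicates, without over 20% cell loss; inconclusive means no rule given, readout overlaps actives, possibly toxicity-flagged; inactive means the rest, including those meeting only one limit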
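Assay system: HUVEC primary endothelial cells. Input: 3,000 HUVEC seeded per well. Doses: one compound dose added by pin transfer. Read-out basis: % PE-positive cells. Benchmarks: TNF-alpha high, DMSO low. Detection: immunofluorescence imaging. Buffer or medium: EGM-2, gelatin.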
SIRT5 inh: blocks human SIRT5 desuccinylation of peptide. Q9NXA8. Purified SirT5, succinyl-peptide AMC, trypsin-coupled fluorescence. inhibition, % at 15 µM. 330,000 compounds, 1.1% hits; in the data active means inhibition above about 15%; inconclusive means no clear call, values can overlap the other calls
Each line names hits and unclear results; the compound was inactive in the other large screens. Rows were chosen to be rich in hits. Some 2.9% of all compounds tested hit in one or more screens of this group.

O=C(CSc1n[nH]c(=O)[nH]c1=O)Nc1c(Cl)cc(Cl)cc1Cl	none (no result: E-sel inducer, SIRT5 inh)
COc1ccc(F)cc1C(=O)C1CCCN(C(=O)Cc2c(C)noc2C)C1 (centres undefined)	none (no result: DENV2 CPE)
COc1cc(Cl)c(C)cc1NC(=O)CSc1nnc(CCC(=O)O)c(=O)[nH]1	SIRT5 inh 22.0 (no result: E-sel inducer)
CCCNC(=O)[C@H]1[C@H](CO)[C@H]2Cn3c(ccc(-c4cncnc4)c3=O)[C@@H]1N2C(=O)Nc1ccccc1	none
O=C(N[C@@H](Cc1ccccc1)C(=O)N1CCN(S(=O)(=O)c2cccc(F)c2)CC1)c1ccco1	none
C[C@H]1CN([C@@H](C)CO)C(=O)Cc2cc(NC(=O)C3CCCCC3)ccc2O[C@@H]1CN(C)Cc1ccc(C(=O)Nc2ccccc2N)cc1	none
c1ccc(CCCCN2C(Nc3ccccc3)=NC[C@@H]2Cc2ccccc2)cc1	DENV2 CPE 24 (no result: SIRT5 inh)
O=C(O)/C=C\C(=O)Nc1ccc(Oc2ccc(Br)cc2)cc1	none (no result: E-sel inducer)
COc1ccc(S(=O)(=O)Nc2ccc3c(c2)CC(=O)N([C@H](C)CO)C[C@@H](C)[C@H](CN(C)Cc2ccc(Cl)c(Cl)c2)O3)cc1	DENV2 CPE 38
C[C@@H]1CN([C@H](C)CO)C(=O)c2cc(NS(=O)(=O)c3ccc(F)cc3)ccc2O[C@@H](C)CCCCO[C@@H]1CN(C)S(=O)(=O)c1ccc(Cl)cc1	SIRT5 inh 25.5 (no result: E-sel inducer)
C[C@@H]1CN([C@H](C)CO)C(=O)Cc2cc(NC(=O)CCN3CCOCC3)ccc2O[C@@H]1CN(C)S(=O)(=O)c1cn(C)cn1	DENV2 CPE 21.9
COc1ccc(S(=O)(=O)N(C)C[C@H]2Oc3cc(C#CC4CCCC4)ccc3S(=O)(=O)N([C@H](C)CO)C[C@H]2C)cc1	none
COc1cc(OC)c2c(-c3ccccc3)cc(=O)oc2c1C(CCN1CCN(c2ccccc2)CC1)c1ccc(N(C)C)cc1 (centres undefined)	none (no result: SIRT5 inh)
CN1CN=C(NS(=O)(=O)c2ccc([N+](=O)[O-])cc2)NC1	none
CCC(=O)Nc1ccc2c(c1)C(=O)N(C)[C@H]1CC[C@H](CC(=O)N[C@H](C)c3ccccc3)O[C@@H]1CO2	none
COc1ccc([Si](C)(C)[C@H]2[C@H](CCO)O[C@@]3(C(=O)N(Cc4ccccc4)c4ccc(N5CCCCC5=O)cc43)[C@@H]2C)cc1	none (no result: E-sel inducer)
CCN(C[C@H]1N[C@@](C)(C(=O)OC)[C@H]2C(=O)N(C)C(=O)[C@@H]12)S(=O)(=O)c1ccccc1	none (no result: E-sel inducer)
COc1ccc(C)cc1-n1[nH]nnc1=S	none
N#Cc1ccc(C(=O)Nc2nnc(-c3ccccn3)o2)cc1	none
O=C(c1ccccc1)c1sc(N2CCOCC2)nc1-c1ccccc1	none (no result: E-sel inducer)
COc1ccc(NS(=O)(=O)c2cccc(C(=O)NN=Cc3ccc(O)c(OC)c3)c2)cc1	none
Cc1nc2scc(C)n2c(=O)c1S(=O)(=O)NCC1CCN(Cc2ccc(Cl)cc2)CC1	none (no result: E-sel inducer)
CCOc1ccc(CCNC(=O)c2cccc(S(=O)(=O)N3CCN(C(C)=O)CC3)c2)cc1OCC	SIRT5 inh 21 (no result: E-sel inducer)
C[C@H](CO)N1C[C@H](C)[C@@H](CN(C)C(=O)C2CCC2)Oc2ncc(C#CC(C)(C)O)cc2C1=O	DENV2 CPE 23.0
